From ChEMBL document CHEMBL4393708, “Pyridinylimidazoles as dual glycogen synthase kinase 3β/p38α mitogen-activated protein kinase inhibitors” (Eur J Med Chem, 2019)

Columns and labels:
[1] = Drug uptake in RjOrl:Swiss CD-1 mouse brain at 10 mg/kg, iv administered as single dose measured after 2 hrs by LC-MS analysis; assay type: ADME, organism-based; conditions: read-out: Drug uptake
Summary of the method: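 Adult male RjOrl:Swiss CD-1 mice got one intravenous dose of 10 mg/kg. Plasma was sampled at 10, 30 and 120 min. After the last sample the mice were sacrificed and brains dissected. Blood and brain samples were prepared and analysed by LC-MS for parent and sulfoxide metabolite; brain levels reported as ng/g.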

[2] = molecular target: Aurora kinase A (Homo sapiens) (UniProt O14965); assay: Inhibition of recombinant human Aurora A at 1 uM using Ulight-RRRSLLE substrate incubated for 15 mins in presence of ATP by LANCE assay relative to control
Chain of Aurora kinase A (Homo sapiens) (O14965 whole entry): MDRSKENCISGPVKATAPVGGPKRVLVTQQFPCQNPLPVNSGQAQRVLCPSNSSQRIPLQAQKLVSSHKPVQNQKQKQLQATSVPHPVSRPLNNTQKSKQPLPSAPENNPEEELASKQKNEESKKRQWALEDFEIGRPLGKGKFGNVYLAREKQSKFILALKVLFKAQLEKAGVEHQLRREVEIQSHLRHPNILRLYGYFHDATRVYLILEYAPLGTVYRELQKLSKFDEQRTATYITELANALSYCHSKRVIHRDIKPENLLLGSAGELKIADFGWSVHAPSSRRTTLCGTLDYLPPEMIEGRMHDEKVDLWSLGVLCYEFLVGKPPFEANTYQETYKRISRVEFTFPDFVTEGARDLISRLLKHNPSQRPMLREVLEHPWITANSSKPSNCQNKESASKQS

## CCc1nc(-c2ccc(F)cc2)c(-c2ccnc(NC(=O)C3CC3)c2)[nH]1
[1]
  concentration at 2 h: 13.3 ng/g
[2]
  inhibition: 2.76%
